Paper PMC11359625 (ACS Omega, 2024)
≈ marks a conversion by molar mass, not a printed value. Like-named read-outs stand apart in the source and are kept apart here. Blank lines part the entries; values can stand above or below the compound they belong to.

Legend:
[1] = test system: PTP1B; conditions: cited from earlier work
[2] = test system: AR; conditions: cited from earlier work
[3] = test system: polyol pathway; conditions: cited from earlier work
[4] = test system: human lens AR; conditions: at a dose of 5 μM; cited from earlier work
[5] = test system: PTP1B; conditions: cited from earlier work; remark: listed apart in the source
[6] = test system: AR; conditions: cited from earlier work; remark: listed apart in the source
[7] = target: T1, PTP1B (Homo sapiens, UniProt P18031); assay: PTP1B inhibitory activity with pNPP substrate; type: biochemical
T1 sequence (P18031 1-435): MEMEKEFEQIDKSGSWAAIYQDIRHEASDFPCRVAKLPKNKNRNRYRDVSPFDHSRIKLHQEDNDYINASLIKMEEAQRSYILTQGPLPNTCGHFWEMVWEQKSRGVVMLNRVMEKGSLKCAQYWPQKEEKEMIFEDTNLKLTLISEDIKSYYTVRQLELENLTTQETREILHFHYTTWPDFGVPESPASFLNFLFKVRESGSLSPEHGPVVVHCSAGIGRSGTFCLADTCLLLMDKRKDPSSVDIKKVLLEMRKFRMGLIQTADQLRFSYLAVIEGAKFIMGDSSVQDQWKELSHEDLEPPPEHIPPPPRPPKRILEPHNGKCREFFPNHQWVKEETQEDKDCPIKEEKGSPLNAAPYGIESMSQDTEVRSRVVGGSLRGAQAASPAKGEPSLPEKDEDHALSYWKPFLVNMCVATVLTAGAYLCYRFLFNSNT

[8] = target: Recombinant human aldose reductase (Homo sapiens, UniProt P15121); assay: AR activity assay; type: biochemical
[9] = target: T1, PTP1B; assay: Kinetic study, Lineweaver–Burk plot, PTP1B; type: biochemical; conditions: alkannin 0-20 μM
In short: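 Recombinant human PTP1B (0.5 units in PTP1B reaction buffer) preincubated with the test compound at several concentrations for 10 min at 37 °C. pNPP substrate then added and incubated 15 min at 37 °C; reaction stopped with 10 M NaOH and read at 405 nm. Inhibition type taken from a Lineweaver–Burk plot; mean ± SEM, triplicate experiments.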

[10] = target: AR (Homo sapiens, UniProt P15121); assay: Kinetic study, Lineweaver–Burk plot, AR; type: biochemical; conditions: alkannin 0-20 μM
In short: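 Recombinant human aldose reductase in 0.05 M sodium phosphate, pH 6.2, with 0.3 mM NADPH and DL-glyceraldehyde substrate, at several test-compound concentrations. Activity followed as the fall in NADPH absorbance at 340 nm over 4 min. Inhibition type assigned from a Lineweaver–Burk double-reciprocal plot; mean ± SEM of triplicate experiments.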

[11] = test system: HepG2 cells; assay: MTT cytotoxicity assay; type: cell-based; conditions: up to 50 μM, 24 h
In short: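 Normal HepG2 cells seeded at 5 × 10³ cells/well and grown 24 h. Test compound in DMSO added at […] for 24 h. MTT then added, and absorbance used to calculate percent cell viability.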

[12] = test system: IR-HepG2 cells; assay: 2-NBDG glucose uptake in insulin-resistant HepG2 cells; type: cell-based; conditions: 24 h treatment, concentration-dependent
In short: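 Insulin resistance induced in confluent HepG2 (5 × 10³ cells/well; MEM, 10% FBS, 37 °C, 5% CO2) with 1 μM insulin for 24 h. Test compound added at several concentrations below 50 μM for 24 h, then 1 μM insulin for 30 min and 50 μM 2-NBDG for 30 min. Cells washed with ice-cold PBS; fluorescence read at ex 485/em 528 nm. Uptake expressed relative to untreated normal HepG2 (100%); mean ± SEM, triplicate.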

[13] = test system: PTP1B mRNA in IR-HepG2 cells; assay: PTP1B mRNA expression by real-time qPCR; type: cell-based
[14] = test system: C57BL/KsJ-db/db mice; conditions: 20 and 40 mg/kg body weight; cited from earlier work
[15] = test system: HepG2 cells; conditions: up to 40 μM; ref Xue et al.; cited from earlier work
[16] = test system: AR; conditions: read-out: IC50 AR inhibition; in vitro; cited from earlier work
[17] = test system: human recombinant AR; conditions: cited from earlier work

Structure (SMILES): O=C(O)[C@H]1O[C@@H](Oc2c(-c3cc(O)c(O)c(O)c3)oc3cc(O)cc(O)c3c2=O)[C@H](O)[C@@H](O)[C@@H]1O [myricetin-3-O-β-Dglucuronide]
IC50 PTP1B inhibitory activity [1]: 9.47 ± 3.31 µg/mL (≈ 19.2 µM)

Structure (SMILES): O=c1c(O)c(-c2ccc(O)c(O)c2)oc2cc(O)cc(O)c12 [Quercetin]
AR inhibition ([2]; at a dose of 10 μM): 95% | manner of AR inhibition [2]: noncompetitive | reduction in the accumulation of xylitol [3]: 80% | inhibition of human lens AR [4]: 50%

Structure (SMILES): CC1=C[C@H]2c3c(O)cc(-c4cc5ccc(O)cc5o4)cc3O[C@@]3(c4ccc(O)cc4O)Oc4cc(O)ccc4[C@H](C1)[C@@H]23 [mulberrofuran G]
type of PTP1B enzyme inhibition [5]: mixed-type

Structure (SMILES): O=C(O)[C@H]1O[C@@H](Oc2c(-c3ccc(O)c(O)c3)oc3cc(O)cc(O)c3c2=O)[C@H](O)[C@@H](O)[C@@H]1O [quercetin-3-O-β-D-glucuronide]
IC50 PTP1B inhibitory activity [1]: 7.39 ± 1.15 µg/mL (≈ 15.4 µM)

Structure (SMILES): CC(C)=CCc1c(-c2ccc(O)cc2O)oc2c([C@H]3C=C(C)C[C@@H](c4ccc(O)cc4O)[C@@H]3C(=O)c3ccc(O)cc3O)c(O)cc(O)c2c1=O [kuwanon G]
type of PTP1B enzyme inhibition [5]: mixed-type

Structure (SMILES): O=C1C=C(O)C(=O)C=C1O [2,5-dihydroxy-p-benzoquinone]
manner of AR inhibition [6]: noncompetitive

IC50 [7]: 19.5 µM | IC50 [8]: 22.8 µM | type of inhibition of PTP1B [9]: mixed-inhibition | type of inhibition of AR [10]: mixed-inhibition
Structure (SMILES): CC(C)=CC[C@H](O)C1=CC(=O)c2c(O)ccc(O)c2C1=O [Alkannin]
cytotoxicity on normal HepG2 cells (MTT) [11]: insignificant cytotoxicity | insulin-stimulated 2-NBDG uptake [12]: significantly enhanced | PTP1B mRNA expression [13]: significantly reduced | effect on liver injury and inflammation in diabetic mice [14]: protective role | effect in HepG2 cells pretreated with palmitic acid [15]: protective role

Structure (SMILES): COc1cc(/C=C/C(=O)CC(=O)/C=C/c2ccc(O)c(OC)c2)ccc1O [curcumin]
IC50 [16]: 6.8 µM | manner of inhibition of human recombinant AR [17]: noncompetitive

Structure (SMILES): Cc1cc2c3c(c1)-c1c(O)cc(-c4cc5ccc(O)cc5o4)cc1OC3(c1ccc(O)cc1O)Oc1cc(O)ccc1-2 (stereo not drawn) [albanol B]
type of PTP1B enzyme inhibition [5]: mixed-type
